Tm and folding enthalpy data for 55 sequences are collected here from the array DNA melting data of Ke et al. (doi:10.1101/2024.01.08.574731).

A short description of data set [1]: melting temperature; fluorescence melt of hairpins on a sequencing array, two-state fit, raised by 9.35 °C to match UV melts. The settings on record: sodium 0.088 M. The gist of the method:
(§1)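 Bootstrapped two-state fits yielded melting temperature and folding enthalpy for library hairpins. Cy3 fluorescence, with annealed Cy3 and quencher oligos, was imaged on a sequenced MiSeq flow cell in 50 mM Na-HEPES pH 8.0, 25 mM NaCl in 2.5 °C steps up to 60 °C, and normalised to pre-quench Cy3 and to control constructs. Four replicates were combined by inverse variance, and fitted temperatures were raised by 9.35 °C to match UV melts.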

A short description of data set [2]: folding enthalpy; higher = less favourable; fluorescence melt of hairpins on a sequencing array, two-state fit. The settings on record: sodium 0.088 M. The gist of the method: as §1

Regarding GCTGCACGAAAGTGAAGC (((.(((....))).))), the Tm in data set [1] came to 60.5 °C. The folding enthalpy in data set [2] is -36 kcal/mol.

Take GTGATAGGAAACTACCAC (((.(((....))).))): the Tm in data set [1] stood at 33.5 °C. Further, the folding enthalpy in data set [2] was -27.3 kcal/mol.

As for TGCGGGAAACCGCA (((((....))))), in data set [1], the Tm was 66.5 °C. The folding enthalpy in data set [2] was -15.7 kcal/mol.

In the case of GACCTGGGAAACCAGATC ((.((((....)))).)), in data set [1], the Tm was found to be 36.1 °C. Moreover, in data set [2], the folding enthalpy was -22.5 kcal/mol.

As to GGTACTGGAAACAGTACC (((((((....))))))), the Tm in data set [1] is 61.5 °C. Further, the folding enthalpy in data set [2] was -50.7 kcal/mol.

For GACAACGAAAGTTTGTC ((((((....))).))), in data set [1], the Tm was 47.3 °C. The folding enthalpy in data set [2] is -27.6 kcal/mol.

Consider TGGTAGAAATACCA (((((....))))), for which the Tm in data set [1] worked out at 36.8 °C. Further, the folding enthalpy in data set [2] is -12.8 kcal/mol.

For the sequence GTAATTGAAAAATTAC ((((((....)))))), in data set [1], the Tm worked out at 40.3 °C. Moreover, the folding enthalpy in data set [2] is -26.2 kcal/mol.

With GGTTAAGGAAACTTAATC (.(((((....))))).), the Tm in data set [1] was 31.7 °C. In data set [2], the folding enthalpy is -21.7 kcal/mol.

Regarding GTCCTCGAAAGAGCCGAC ((((((....)))..))), the Tm in data set [1] was 26.7 °C. Besides, the folding enthalpy in data set [2] was -12.4 kcal/mol.

For GTGCGAGGAAACCCACAC (((.(.(....).).))), the Tm in data set [1] is 24.6 °C. Moreover, in data set [2], the folding enthalpy was -10.4 kcal/mol.

In the case of GTCAGCGGAAACGCTGGC (.(((((....))))).), the Tm in data set [1] was determined as 63.7 °C. In addition, the folding enthalpy in data set [2] is -24.6 kcal/mol.

For the sequence GATCCGGGAAACTGGGTC ((.((.(....).)).)), in data set [1], the Tm came to 40 °C. Besides, the folding enthalpy in data set [2] was -30.1 kcal/mol.

With GTAAACGAAAGTTTAC ((((((....)))))), the Tm in data set [1] was 56 °C. Also, the folding enthalpy in data set [2] was -35.2 kcal/mol.

CGAGCCGGAAACGGTCG (((.(((....)))))): the Tm in data set [1] stood at 48.6 °C. Further, the folding enthalpy in data set [2] is -27.3 kcal/mol.

For the sequence GAGGCAGGAAACTGCCCC (.(((((....))))).), the Tm in data set [1] amounted to 44.2 °C. In data set [2], the folding enthalpy is -9.1 kcal/mol.

As for GCATACGAAAGTATTGC ((((((....))).))), the Tm in data set [1] was 45.7 °C. Besides, the folding enthalpy in data set [2] was -25.1 kcal/mol.

GTTTTTACGAAAGTAAAC (((..(((....)))))): the Tm in data set [1] is 29.9 °C. Also, the folding enthalpy in data set [2] is -17.1 kcal/mol.

As to GATCGTTAGCACGATC ((((((....)))))), the Tm in data set [1] stood at 51.4 °C. Moreover, in data set [2], the folding enthalpy is -32.3 kcal/mol.

In the case of GGCCACCGAAAGGTTGCC (((.(((....))).))), the Tm in data set [1] turned out to be 58.1 °C. Further, the folding enthalpy in data set [2] is -44.3 kcal/mol.

Regarding GATAACCCGAAAGGGATC (((..(((....)))))), the Tm in data set [1] was determined as 28.9 °C. Further, the folding enthalpy in data set [2] is -17.8 kcal/mol.

Turning to GCCTCTACGAAAGTAGGC (((..(((....)))))), the Tm in data set [1] was 47.9 °C. Besides, the folding enthalpy in data set [2] is -12.2 kcal/mol.

With GGAAAACCGAAAGGTTCC (((..(((....)))))), in data set [1], the Tm is 35.8 °C. In addition, the folding enthalpy in data set [2] is -13.8 kcal/mol.

As to GATGGAGGAAACTCCATC (((((((....))))))), the Tm in data set [1] is 59 °C. Also, the folding enthalpy in data set [2] was -38.5 kcal/mol.

As to GGCGATCGAAAGATGGCC (((.(((....))).))), in data set [1], the Tm was found to be 57.6 °C. The folding enthalpy in data set [2] was -47.6 kcal/mol.

For the sequence GATTTTGGAAACAGAATC ((((.((....)).)))), the Tm in data set [1] stood at 32.1 °C. In data set [2], the folding enthalpy is -24.7 kcal/mol.

As for GTAGGTGGAAACACTTAC (((.(((....))).))), the Tm in data set [1] is 39.5 °C. Further, the folding enthalpy in data set [2] is -28.4 kcal/mol.

GCGTTTCGACGC ((((....)))): in data set [1], the Tm turned out to be 55.9 °C. The folding enthalpy in data set [2] was -28.6 kcal/mol.

On to GCGGCTGACCGC ((((....)))), for which the Tm in data set [1] turned out to be 58.1 °C. Further, the folding enthalpy in data set [2] is -24.3 kcal/mol.

In the case of GTGACCGGAAACGGTTAC ((.((((....)))).)), in data set [1], the Tm worked out at 54.9 °C. In addition, the folding enthalpy in data set [2] was -26.4 kcal/mol.

As to GCACGCGGAAACGCGCGC ((.((((....)))).)), the Tm in data set [1] was determined as 68.5 °C. Besides, the folding enthalpy in data set [2] is -23.5 kcal/mol.

For the sequence GTCATCGAAAGATACGAC ((((((....)))..))), in data set [1], the Tm was 35 °C. For the same sequence, in data set [2], the folding enthalpy was -20.9 kcal/mol.

GTTGCAGGAAACTGCGAC ((.((((....)))).)): in data set [1], the Tm amounted to 53.9 °C. Besides, in data set [2], the folding enthalpy is -28 kcal/mol.

Regarding GCTCTGGGAAACCAGAGC (((((((....))))))), in data set [1], the Tm amounted to 69 °C. For the same sequence, the folding enthalpy in data set [2] is -42.5 kcal/mol.

On to GCGAAGCGAAAGCTGTGC ((..(((....)))..)), for which the Tm in data set [1] came out at 46.5 °C. Besides, the folding enthalpy in data set [2] was -8.75 kcal/mol.

Consider GCAACCGAAAGGTCTTGC ((((((....)))..))), for which the Tm in data set [1] was 35.7 °C. Also, the folding enthalpy in data set [2] is -16.5 kcal/mol.

As for GTGGTCGGAAACGGCCAC ((((.((....)).)))), the Tm in data set [1] amounted to 63.5 °C. In addition, the folding enthalpy in data set [2] is -33.7 kcal/mol.

As for GTAAGTGGAAACACTCAC ((.((((....)))).)), the Tm in data set [1] is 32.7 °C. Also, the folding enthalpy in data set [2] is -15.4 kcal/mol.

In the case of GATCTATTTTAGATC ((((((...)))))), the Tm in data set [1] was determined as 41.7 °C. In data set [2], the folding enthalpy is -32.7 kcal/mol.

As to GTGCTACGAAAGTAACAC (((.(((....))).))), the Tm in data set [1] stood at 46.7 °C. For the same sequence, the folding enthalpy in data set [2] was -32.7 kcal/mol.

For GTAGCTCCGAAAGGATAC (((..(((....)))))), the Tm in data set [1] was 25.4 °C. Moreover, the folding enthalpy in data set [2] was -14.6 kcal/mol.

Turning to GCGTTCAGACGC ((((....)))), the Tm in data set [1] came to 53.6 °C. For the same sequence, in data set [2], the folding enthalpy was -23.8 kcal/mol.

In the case of GCACGGCGAAAGCGATGC (((..((....))..))), in data set [1], the Tm came out at 47.2 °C. For the same sequence, the folding enthalpy in data set [2] was -18.2 kcal/mol.

Regarding GATCCTATGAGGATC ((((((...)))))), the Tm in data set [1] was 53.7 °C. For the same sequence, in data set [2], the folding enthalpy is -34.7 kcal/mol.

As to GCTAATGGAAACATTGGC ((.((((....)))).)), the Tm in data set [1] is 45.6 °C. Further, in data set [2], the folding enthalpy was -41.2 kcal/mol.

Consider CGGCCGGAAACGGAACCG ((((((....)))..))), for which the Tm in data set [1] was determined as 46 °C. Also, in data set [2], the folding enthalpy is -26.2 kcal/mol.

With GATAACCGAAAGGTATC (((.(((....)))))), the Tm in data set [1] was 38.9 °C. The folding enthalpy in data set [2] is -17.4 kcal/mol.

On to GGGAGGCCGAAAGGCCCC (((..(((....)))))), for which the Tm in data set [1] is 56.6 °C. The folding enthalpy in data set [2] was -9.7 kcal/mol.

GCTTTTCGAAAGAAAGC (((.(((....)))))): the Tm in data set [1] worked out at 44.5 °C. Besides, in data set [2], the folding enthalpy was -25.1 kcal/mol.

As to GAGAGCGAAAGCTCCTC ((((((....))).))), the Tm in data set [1] was 49 °C. For the same sequence, the folding enthalpy in data set [2] is -10.3 kcal/mol.

Turning to GCTTAGGGAAACCTGAGC (((.(((....))).))), in data set [1], the Tm turned out to be 46.7 °C. Also, the folding enthalpy in data set [2] is -32.8 kcal/mol.

As to GTGAGCTCGAAAGAGCAC (((..(((....)))))), in data set [1], the Tm is 65 °C. The folding enthalpy in data set [2] is -9.96 kcal/mol.

Consider GATCGATCATCGATC ((((((...)))))), for which the Tm in data set [1] worked out at 50.5 °C. Also, the folding enthalpy in data set [2] is -33.2 kcal/mol.

Take GACTTAGGAAACTAAGCC (.(((((....))))).): the Tm in data set [1] was 34.2 °C. In addition, in data set [2], the folding enthalpy was -21.9 kcal/mol.

Turning to GCCGGCTCGAAAGAGGGC (((..(((....)))))), the Tm in data set [1] stood at 46.9 °C. Moreover, in data set [2], the folding enthalpy was -19.2 kcal/mol.
